The results in this text go back to BindingDB's records for doi:10.1021/jm901449m (Progen Pharmaceuticals, 2010).

Each structure is given as a SMILES string.

Experiment [1] deals with Fibroblast growth factor 2 (Homo sapiens, UniProt P09038). The experiment in a line: Binding affinity to FGF2 by surface plasmon-based solution affinity assay. In short, it runs like this:
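Surface plasmon resonance solution affinity assay on heparin-coated CM4 chips. FGF-2 binding run in HBS-EP containing 300 mM NaCl. Kd is the mean of at least duplicate measurements ± SD.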
(In SPR one partner is held on a chip, and binding of the other changes the refractive index at the surface.)

Experiment [2] deals with T1, Heparanase (Homo sapiens, UniProt Q9Y251).
T1 sequence (Q9Y251 whole entry): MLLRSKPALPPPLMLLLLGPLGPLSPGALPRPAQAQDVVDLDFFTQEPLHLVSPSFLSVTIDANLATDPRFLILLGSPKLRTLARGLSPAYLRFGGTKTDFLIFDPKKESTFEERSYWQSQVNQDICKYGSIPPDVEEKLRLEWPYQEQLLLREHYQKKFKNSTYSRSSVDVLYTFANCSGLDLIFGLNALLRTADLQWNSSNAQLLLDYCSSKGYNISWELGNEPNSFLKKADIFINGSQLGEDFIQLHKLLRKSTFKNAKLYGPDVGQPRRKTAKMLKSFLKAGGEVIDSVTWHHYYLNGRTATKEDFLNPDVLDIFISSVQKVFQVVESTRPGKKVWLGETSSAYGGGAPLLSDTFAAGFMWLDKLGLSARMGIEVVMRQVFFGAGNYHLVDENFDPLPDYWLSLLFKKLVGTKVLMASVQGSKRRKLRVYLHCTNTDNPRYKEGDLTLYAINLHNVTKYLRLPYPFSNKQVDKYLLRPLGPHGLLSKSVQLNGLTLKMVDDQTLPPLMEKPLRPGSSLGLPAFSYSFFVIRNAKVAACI
The experiment in a line: Inhibition of human recombinant heparanase. In short, it runs like this:
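Recombinant human heparanase assayed by ultrafiltration with 3H-labelled heparan sulfate as substrate (Km = 1.64 μM). Ki values with standard error were derived from inhibition response curves.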

The target in experiment [3] is T2, Vascular endothelial growth factor A (Homo sapiens, UniProt P15692).
T2 sequence (P15692 whole entry): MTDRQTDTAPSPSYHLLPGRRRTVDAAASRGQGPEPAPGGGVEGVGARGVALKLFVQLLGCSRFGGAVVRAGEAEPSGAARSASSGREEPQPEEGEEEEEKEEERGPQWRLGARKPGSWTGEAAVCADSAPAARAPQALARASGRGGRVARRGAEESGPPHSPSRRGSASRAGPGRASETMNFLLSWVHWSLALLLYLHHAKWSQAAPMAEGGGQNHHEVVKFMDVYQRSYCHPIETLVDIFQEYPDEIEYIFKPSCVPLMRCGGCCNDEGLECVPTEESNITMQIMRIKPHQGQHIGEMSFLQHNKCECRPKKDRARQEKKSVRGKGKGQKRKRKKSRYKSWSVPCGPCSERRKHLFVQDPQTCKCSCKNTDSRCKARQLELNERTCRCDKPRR
The experiment in a line: Binding affinity to VEGF by surface plasmon-based solution affinity assay.

In experiment [4] the target is Fibroblast growth factor 1 (Homo sapiens, UniProt P05230). The experiment in a line: Binding affinity to FGF1 by surface plasmon-based solution affinity assay. In short, it runs like this: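 Surface plasmon resonance solution affinity assay on heparin-coated CM4 chips. Buffer: HBS-EP (10 mM HEPES pH 7.4, 150 mM NaCl, 3.0 mM EDTA, 0.005% polysorbate 20). Kd is the mean of at least duplicate measurements ± SD.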
Chain of Fibroblast growth factor 1 (P05230 whole entry): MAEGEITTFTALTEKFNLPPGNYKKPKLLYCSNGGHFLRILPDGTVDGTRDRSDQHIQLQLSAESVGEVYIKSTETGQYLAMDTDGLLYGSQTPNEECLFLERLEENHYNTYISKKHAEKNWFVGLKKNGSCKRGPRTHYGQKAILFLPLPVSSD

Chain of Fibroblast growth factor 2 (P09038 143-288 limits assumed): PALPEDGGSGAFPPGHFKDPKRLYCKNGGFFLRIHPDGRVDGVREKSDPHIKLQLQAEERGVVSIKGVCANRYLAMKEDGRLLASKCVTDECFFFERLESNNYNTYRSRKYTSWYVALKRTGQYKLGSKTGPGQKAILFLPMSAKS

The term Kd denotes the equilibrium constant for the complex coming apart. In general, Ki refers to the dissociation constant of the complex between target and ligand, obtained from inhibition or displacement. Turning to `O=P(O)(O)OC[C@H]1O[C@H](O[C@@H]2[C@H](OS(=O)(=O)O)[C@@H](O[C@@H]3[C@H](OS(=O)(=O)O)[C@@H](O[C@@H]4[C@H](OS(=O)(=O)O)[C@@H](O[C@@H]5[C@@H](OS(=O)(=O)O)O[C@H](COS(=O)(=O)O)[C@@H](OS(=O)(=O)O)[C@@H]5OS(=O)(=O)O)O[C@H](COS(=O)(=O)O)[C@H]4OS(=O)(=O)O)O[C@H](COS(=O)(=O)O)[C@H]3OS(=O)(=O)O)O[C@H](COS(=O)(=O)O)[C@H]2OS(=O)(=O)O)[C@@H](OS(=O)(=O)O)[C@@H](OS(=O)(=O)O)[C@@H]1OS(=O)(=O)O` [PI-88], the Kd in experiment [1] is 61 nM; in experiment [3] it was 2.2 nM; in experiment [4] it was 0.24 nM. Besides, the Ki in experiment [2] was found to be 240 nM.
